These results are taken from publication PMC6467728 (Journal of medicinal chemistry, 2019).

In one data set the test system is IP6K. The following applies: prior report; cited from earlier work.
Data set [1] concerns IP6K / IPMK activity (InsP7, InsP5, InsP6 levels) in HCT116 cells. It is filed as cell-based, human.
For data set [2] the following is noted: cited from earlier work.
Data set [3] relates to IP6K activity (InsP levels) in HEK293 cells. As to the kind of experiment: HPLC analysis of InsP5, InsP6 and InsP7 levels in HEK293 cells. It is filed as cell-based. The following applies: HEK293, 2.5 µM, 3.5 h. The gist of the method: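 HEK293 cells were labeled with [³H]inositol (20 µCi/ml), then treated 3.5 h with 2.5 µM test compound in DMSO (0.1% final) or vehicle. Cells were quenched with perchloric acid, and extracted [³H]InsP5, InsP6 and InsP7 were resolved by CarboPac HPLC. Values are means ± standard errors, n=3; one-way ANOVA (Dunnett) vs DMSO control.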

In data set [4] the test system is AKT activity in 3T3-L1 preadipocytes. As to the kind of experiment: AKT activity. The following applies: 3 h. It is filed as cell-based. The gist of the method:
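Lysates were made in ice-cold Tris-HCl pH 7.4/NaCl/1% Triton X-100 with protease-phosphatase inhibitors and cleared at 4 °C. Blots of 20 µg protein were probed for p-AKT T308 and total AKT. Ratios were normalized to the per-gel sum; n=3, Dunnett ANOVA vs DMSO.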

Data set [5] has as its system AKT activity in HCT116 cells. As to the kind of experiment: AKT activity. The following applies: 3 h. The data set is classed as cell-based, human. The essentials:
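HCT116 cells, 1 day post-confluent, were exposed 3 h to 10 µM TNP, 2.5 µM test compound or DMSO vehicle (0.1% final). Cells were PBS-washed and lysed in cold Tris-HCl pH 7.4 buffer with 1% Triton X-100 plus protease-phosphatase inhibitors. Blots of 20 µg protein were probed for T308 p-AKT and total AKT. The p-AKT/total ratio was normalized to the gel sum; means ± standard errors, n=5, Dunnett ANOVA.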

A further data set concerns the target hIPMK (Homo sapiens, UniProt Q8NFU5). As to the kind of experiment: hIPMK Adapta TR-FRET kinase assay. It is filed as biochemical. As to conditions: for fold higher IC50 (reduction in inhibitory activity) against hIPMK compared to 2: relative to compound 2.
Another data set deals with T1, hIP6K2 (Homo sapiens, UniProt Q9UHH9).
T1 sequence (Q9UHH9 1-426): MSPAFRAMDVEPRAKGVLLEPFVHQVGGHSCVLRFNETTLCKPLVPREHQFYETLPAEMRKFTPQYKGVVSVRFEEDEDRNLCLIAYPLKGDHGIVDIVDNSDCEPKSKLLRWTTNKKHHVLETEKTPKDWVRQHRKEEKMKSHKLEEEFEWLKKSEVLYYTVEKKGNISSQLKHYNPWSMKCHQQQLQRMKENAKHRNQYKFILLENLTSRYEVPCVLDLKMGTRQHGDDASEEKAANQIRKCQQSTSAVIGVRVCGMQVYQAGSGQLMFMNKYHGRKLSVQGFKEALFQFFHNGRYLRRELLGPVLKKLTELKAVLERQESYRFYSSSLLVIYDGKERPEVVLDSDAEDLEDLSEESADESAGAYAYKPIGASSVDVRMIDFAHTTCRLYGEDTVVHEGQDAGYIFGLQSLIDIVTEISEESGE
As to the kind of experiment: hIP6K2 Adapta TR-FRET kinase assay. It is filed as biochemical. The following applies: for fold higher IC50 against hIP6K2 compared to 3: relative to compound 3; for fold higher IC50 against hIP6K2 compared to 5: relative to compound 5.

Structures are written as SMILES. “Also recorded” adds a separate entry of the source. Read-outs that look alike come from different tables or passages of the source.

hIPMK, sequence (Q8NFU5 whole entry): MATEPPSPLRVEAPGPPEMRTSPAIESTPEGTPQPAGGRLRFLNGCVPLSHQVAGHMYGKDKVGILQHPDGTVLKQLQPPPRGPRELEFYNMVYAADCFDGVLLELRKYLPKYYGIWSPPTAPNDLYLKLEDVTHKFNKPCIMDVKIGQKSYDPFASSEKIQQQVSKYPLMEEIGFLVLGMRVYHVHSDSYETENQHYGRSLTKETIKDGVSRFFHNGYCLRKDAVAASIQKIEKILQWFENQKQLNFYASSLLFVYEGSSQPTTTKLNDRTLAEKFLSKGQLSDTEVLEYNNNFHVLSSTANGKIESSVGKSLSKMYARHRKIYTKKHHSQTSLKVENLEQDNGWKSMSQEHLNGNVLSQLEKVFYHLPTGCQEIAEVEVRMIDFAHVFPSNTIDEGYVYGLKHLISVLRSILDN

`O=c1c(O)c(-c2cc(O)c(O)c(O)c2)oc2cc(O)cc(O)c12` [Compound 1, Myricetin]: the “inhibition of IP6K” value with IP6K was “inhibitor”. In addition, in data set [1] (HCT116, 2.5 µM, 3.5 hr), the “effect on InsP5 levels” value was “not significantly affected”, the “effect on InsP6 levels” value is reported as “not significantly affected” and the “effect on InsP7 synthesis / levels” value is “inhibited InsP7 synthesis; also recorded: only slightly altered InsP7 levels”.
As for `O=c1c(O)c(-c2ccc(O)c(O)c2)oc2cc(O)cc(O)c12` [Compound 2, Quercetin], the “concentration recorded in the human small intestine and colon” value in data set [2] was 2500 nM. The concentration in serum in data set [2] (even after dietary supplementation) was ≤ 1000 nM. Moreover, in data set [3], the “effect on InsP5 levels” value was “not affected”, the “effect on InsP6 levels” value is recorded as “not affected” and the “effect on InsP7 levels” value is on record as “reduced InsP7 levels”. Moreover, the “effect upon AKT activity (p-AKT T308 / total AKT)” value in data set [4] (3T3-L1, 2.5 µM) is recorded as “increased”. The “inhibition of IP6K” value in the data set with IP6K is listed as “no inhibitory effect was observed”. In addition, the “effect upon AKT activity (p-AKT T308 / total AKT)” value in data set [5] (HCT116, 2.5 µM) is reported as “did not observe any statistically-significant effect”. Moreover, the “effect on InsP7 synthesis / levels” value in data set [1] (HCT116, 2.5 µM, 3.5 hr) is on record as “inhibited InsP7 synthesis”. In addition, in data set [1] (HCT116, 2.5 µM, time course), the “effect on InsP5” value is “without significantly impacting”, the “effect on InsP6” value is “without significantly impacting”, the “reduction of InsP7 levels” value is reported as 50 – 70% and the “time of greatest diminution in cellular InsP7 content” value is recorded as 30 min. The “total DPM of InsP7 peak” value in data set [1] (HCT116, 10 μM, 3.5 h, representative HPLC, control 2160) is 195 DPM. Moreover, the “total DPM of InsP5 peak” value in data set [1] (HCT116, 10 μM, 3.5 h, representative HPLC, control 14677) is listed as 10,989 DPM. Further, the “total DPM of InsP6 peak” value in data set [1] (HCT116, 10 μM, 3.5 h, representative HPLC, control 36,327) came to 39521 DPM. Further, in data set [1] (HCT116, 10 µM, 3.5 hr), the “effect on InsP6 levels” value is reported as “not affected” and the “reduction of InsP5 levels” value was “approx. 25%”. For the same compound, in data set [1] (HCT116, 1–10 µM, 3.5 hr), the “effect on InsP7 levels, dose dependence” value is given as “dose-dependent reductions in InsP7 levels”.
As to `O=c1cc(-c2ccc(O)c(O)c2)oc2cc(O)cc(O)c12` [Compound 3, Luteolin], the “fold higher IC50 (reduction in inhibitory activity) against hIPMK compared to 2” value on hIPMK is 2.4- to 3 fold. In data set [3], the “effect on InsP5 levels” value was “not affected”, the “effect on InsP6 levels” value is given as “not affected” and the “effect on InsP7 levels” value is reported as “reduced InsP7 levels”. The “effect upon AKT activity (p-AKT T308 / total AKT)” value in data set [4] (3T3-L1, 2.5 µM) was “increased”. Besides, the “effect upon AKT activity (p-AKT T308 / total AKT)” value in data set [5] (HCT116, 2.5 µM) was “did not observe any statistically-significant effect”. In data set [1] (HCT116, 2.5 µM, 3.5 hr), the “effect on InsP7 synthesis / levels” value is recorded as “inhibited InsP7 synthesis”. The “fold higher IC50 against hIP6K2 compared to 2” value on hIP6K2 (relative to compound 2) was found to be 1.9 fold.
Take `O=c1c(O)c(-c2ccc(O)cc2)oc2cc(O)cc(O)c12` [Compound 4, Kaempferol]: at hIPMK, the “fold higher IC50 (reduction in inhibitory activity) against hIPMK compared to 2” value is listed as 2 fold. Moreover, in data set [1] (HCT116, 2.5 µM, 3.5 hr), the “effect on InsP5 levels” value is given as “not significantly affected”, the “effect on InsP6 levels” value is reported as “not significantly affected” and the “effect on InsP7 synthesis / levels” value was “inhibited InsP7 synthesis”. Moreover, the “fold higher IC50 against hIP6K2 compared to 2” value at hIP6K2 (relative to compound 2) was determined as 3.6 fold.
On to `O=c1cc(-c2ccc(O)cc2)oc2cc(O)cc(O)c12` [Compound 5, Apigenin], for which the “fold higher IC50 against hIP6K2 compared to 2” value on hIP6K2 (relative to compound 2) worked out at 10 fold.
On to `COc1cc(-c2oc3cc(O)cc(O)c3c(=O)c2O)ccc1O` [Compound 6, Isorhamnetin], for which, in data set [1] (HCT116, 2.5 µM, 3.5 hr), the “effect on InsP5 levels” value was “not significantly affected”, the “effect on InsP6 levels” value is “not significantly affected” and the “effect on InsP7 synthesis / levels” value is recorded as “inhibited InsP7 synthesis”.
Turning to `COc1ccc(-c2cc(=O)c3c(O)cc(O)cc3o2)cc1O` [Compound 7, Diosmetin], in data set [3], the “effect on InsP5 levels” value is listed as “not affected”, the “effect on InsP6 levels” value is listed as “not affected” and the “effect on InsP7 levels” value is “reduced InsP7 levels”. Further, the “effect upon AKT activity (p-AKT T308 / total AKT)” value in data set [4] (3T3-L1, 2.5 µM) is given as “increased”. Also, the “effect upon AKT activity (p-AKT T308 / total AKT)” value in data set [5] (HCT116, 2.5 µM) is reported as “did not observe any statistically-significant effect”. Besides, in data set [1] (HCT116, 2.5 µM, 3.5 hr), the “effect on InsP7 synthesis / levels” value is recorded as “inhibited InsP7 synthesis; also recorded: most effective inhibitor of InsP7 levels”. In addition, in data set [1] (HCT116, 2.5 µM, time course), the “effect on InsP5” value is recorded as “no effect”, the “effect on InsP6” value is on record as “did not significantly alter” and the “effect on InsP7 synthesis” value is “most sustained inhibition of InsP7 synthesis”. Further, the “reduction in IP6K activity” value in data set [1] (intact HCT116 cells, 2.5 µM) is > 70%.
For the compound `O=c1cc(-c2ccc(O)c(O)c2)oc2cccc(O)c12` [Compound 9, 5,3’,4’-Trihydroxyflavone], the “fold higher IC50 against hIP6K2 compared to 3” value on hIP6K2 amounted to 6 fold.
`COc1cc(O)c2c(=O)cc(-c3ccc(O)cc3)oc2c1` [Compound 10, Genkwanin]: the “fold higher IC50 against hIP6K2 compared to 5” value at hIP6K2 was 3 fold.
Consider `COc1cc(O)c2c(=O)c(O)c(-c3ccc(O)c(O)c3)oc2c1` [Compound 11, Rhamnetin], for which the “fold higher IC50 (reduction in inhibitory activity) against hIPMK compared to 2” value at hIPMK amounted to 6 fold. Moreover, in data set [1] (HCT116, 2.5 µM, 3.5 hr), the “effect on InsP5 levels” value is “not significantly affected”, the “effect on InsP6 levels” value is on record as “not significantly affected” and the “effect on InsP7 synthesis / levels” value is recorded as “inability of 11 to reduce InsP7”. Further, at hIP6K2 (relative to compound 2), the “fold higher IC50 against hIP6K2 compared to 2” value was determined as 2.6 fold and the “fold increase in selectivity for hIP6K2 (vs hIPMK) compared to 2” value was found to be 2.4 fold.
In the case of `O=C1C[C@@H](c2ccc(O)c(O)c2)Oc2cc(O)cc(O)c21` [Compound 16, Eriodictyol], the “fold loss of activity against hIPMK compared to 3” value at hIPMK (relative to compound 3) is reported as > 5.5 fold. Further, on hIP6K2, the “fold higher IC50 against hIP6K2 compared to 3” value was found to be 19 fold.
Take `O=C1C[C@@H](c2ccc(O)cc2)Oc2cc(O)cc(O)c21` [Compound 17, Naringenin]: on hIP6K2, the “fold higher IC50 against hIP6K2 compared to 5” value is “at least 4 fold”.
For `O=[N+]([O-])c1ccc(CNc2nc(NCc3cccc(C(F)(F)F)c3)nc3[nH]cnc23)cc1` [TNP, N2-(m-(trifluoromethyl)benzyl) N6-(p-nitrobenzyl)purine, reference compound], the “effect upon AKT activity (p-AKT T308 / total AKT)” value in data set [4] (3T3-L1, 1 µM TNP) is on record as “increased”; in data set [5] (HCT116, 10 µM TNP), “did not affect AKT activity”.
